Shown are actives, neighbours in structure and some others; about 3.6% of the full set was active somewhere.
PAFAH1B3 inh: blocks human PAF acetylhydrolase 1B catalytic subunit 3 | recombinant PAFAH1B3, FP-rhodamine probe, fluorescence polarization | inhibition, % at 3.39 µM | actives 0.28% (n = 340,000);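 active means inhibition above the screen-wide average of all tested compounds plus 3 SD, cut at about 25% in these data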;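 further: 0% = enzyme with DMSO only and 100% = wells lacking PAFAH1B3 protein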
PAFAH1B2 FP inh: blocks human PAF acetylhydrolase 1b catalytic subunit 2. P68402. recombinant PAFAH1B2, FP-rhodamine activity probe, fluorescence polarization. inhibition, % at 3.39 µM. actives 1.2% (n = 340,000). AID 492953;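 active means inhibition above the mean of all tested compounds plus 3 SD, cut at about 24% in these data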;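 further: 0% = enzyme with DMSO and 100% = wells lacking PAFAH1B2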
pPAFAH inh: pPAFAH (human) enzyme inhibition; Q13093; recombinant pPAFAH, FP-rhodamine probe fluorescence polarization; inhibition, % at 3.39 µM; actives 1.5% (n = 330,000);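 active means inhibition above the mean inhibition across the screen plus 3 SD, cut at about 25% in these data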;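 further: inhibitors block binding of the rhodamine activity-based probe so polarization drops; 0% = enzyme with DMSO and 100% = wells lacking pPAFAH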
Target sequence (Q13093 whole entry, looked up): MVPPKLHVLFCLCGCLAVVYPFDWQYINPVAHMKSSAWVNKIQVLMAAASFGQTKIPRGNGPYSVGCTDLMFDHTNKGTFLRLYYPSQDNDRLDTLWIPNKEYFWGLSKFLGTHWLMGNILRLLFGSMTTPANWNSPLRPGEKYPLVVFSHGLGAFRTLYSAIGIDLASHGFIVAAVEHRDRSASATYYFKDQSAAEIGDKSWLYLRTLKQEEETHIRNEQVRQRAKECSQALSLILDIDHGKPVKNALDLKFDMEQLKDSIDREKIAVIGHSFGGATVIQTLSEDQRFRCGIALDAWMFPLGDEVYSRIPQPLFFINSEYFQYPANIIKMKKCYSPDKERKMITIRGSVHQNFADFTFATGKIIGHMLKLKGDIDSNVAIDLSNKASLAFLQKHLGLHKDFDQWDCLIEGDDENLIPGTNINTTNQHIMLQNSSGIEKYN
VIM-2 inhibitor: inhibitors of Pseudomonas aeruginosa VIM-2 metallo-beta-lactamase. AID 1527. purified VIM-2, nitrocefin hydrolysis, epi-absorbance fluorescence. inhibition, % at 5.6 µM. actives 0.89% (n = 290,000);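 active means inhibition above the mean of all tested compounds plus 3 SD, cutoff set per screening run, cut at about 7.5% in these data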;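 further: red hydrolysis product quenches plate fluorescence so inhibitors raise well fluorescence; 0% = enzyme with DMSO and 100% = DMSO without enzyme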
PAFAH2 FP inh: inhibitors of human PAFAH2; actives 0.99% (n = 340,000); recombinant PAFAH2, FP-rhodamine activity probe, fluorescence polarization; inhibition, % at 3.39 µM;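 active means inhibition above the mean over all tested compounds plus 3 SD, cut at about 30% in these data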;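 further: inhibitors block probe labeling of enzyme so polarization drops; 0% = enzyme with DMSO and 100% = wells lacking PAFAH2 protein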
IMP-1 inh: inhibitors of Pseudomonas aeruginosa IMP-1 metallo-beta-lactamase | purified IMP-1, nitrocefin hydrolysis, epi-absorbance fluorescence | inhibition, % at 5.6 µM | actives 0.45% (n = 290,000);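 active means inhibition above the mean plus 3 SD of all compounds in the same screening run, cut at about 4.5% in these data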;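 further: 0% = IMP-1 with DMSO and 100% = DMSO wells lacking enzyme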
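System: purified IMP-1; amount: IMP-1 0.2 nM before substrate addition; compound: single dose, 5.6 µM; times: 25 °C, 15 min preincubation, 25 min reaction; signal: Epi-absorbance via hydrolysed-nitrocefin quenching of white-plate fluorescence, 480/530 nm, EDTA stop; benchmarks: DMSO with and without IMP-1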
Starred values were filed as active, the others as inactive; . = no result given; ! = not active in a repeat.

SMILES	PAFAH1B3 inh	PAFAH1B2 FP inh	pPAFAH inh	VIM-2 inhibitor	PAFAH2 FP inh	IMP-1 inh
Cc1c2cnn(CC(=O)Nc3c(F)c(F)cc(F)c3F)c(=O)c2c(C)n1Cc1ccccc1F	-6	-3	27*	0	21	-1
COc1ccc(C(=O)N=C2SC3CS(=O)(=O)CC3N2Cc2ccc(F)cc2)cc1 (configuration not stated)	-1	2	0	-1	14	0
CCOC(=O)C(=CNc1ccc(NC2=NCC(C)(C)S2)cc1)C(=O)OCC	8	3	6	10*	0	-5
O=C(O)c1oc2ccccc2c1CSc1ccc(Cl)cc1	4	29*	2	1	-1	-2
COc1ccc(NC(=O)NNC(=O)c2ccc(-c3ccccc3)cc2)cc1	2	-6	8	-1	-3	4.9*
CC(C)=CCC/C(C)=C/CNC(=O)C[C@H]1C[C@H](C(=O)N(C(C)C)C(C)C)[C@@]2(C)c3[nH]c4cc(-c5ccco5)ccc4c3CCN2C1=O	12	6	27*	.	5	.
c1ccc2c(Cn3ccnc3)c[nH]c2c1	-3	-2	1	-1	1	-1
CCn1c(SCC(=O)O)nc2sc3c(c2c1=O)CCC3	7	6	9	-2	20	-1
O=C(/C=C/c1ccc([N+](=O)[O-])cc1)/C=C/c1ccco1	9	-3	62*	-2	15	0
Cc1ccc(OCCCCn2cnc3ccccc32)c(C)c1	9	9	2	-2	-1	6.6*
COc1cc2cc(C(C)(C)O)oc(=O)c2cc1OC	9	11	33*	.	-13	.
COc1ccc(CN(CC(O)COCc2ccccc2)S(=O)(=O)c2ccccc2Br)cc1OC (configuration not stated)	3	4	6	.	-1	.
O=C(Cn1cnc2ccccc2c1=O)NNC(=O)c1ccccc1	.	.	-2	0	.	-1
Cn1c(C(=O)N2CCN(C(=O)c3ccco3)CC2)cc2c(=O)n(C)c3ccccc3c21	5	4	2	11*	-4	-2
CC1(C(=O)CSc2n[nH]c(-c3ccccc3Cl)n2)CCC(=O)O1 (configuration not stated)	.	.	3	-3	.	-1
Cc1cccc[n+]1C1C(c2ccccc2)C(C#N)=C(C(=C=[N-])C#N)NC1(O)C1CC1 (configuration not stated)	21	16	29*	-3	30*	-2
CCC1COCCS(=O)(=O)N1Cc1ccccc1F (configuration not stated)	2	-1	-3	0	-6	1
COc1ccc(CN2C(=O)c3ccccc3C2C(=O)NC2CCC(C)CC2)c(OC)c1 (configuration not stated)	11	26*	11	-1	1	-2
CCOc1ccc(NC(=O)/C(C=Nc2ccccc2)=C(\C)O)cc1	-3	8	4	-1	3	-1
Cc1cc(NC(=O)CN2CCN(Cc3ccccc3)CC2)nc2c1c(=O)oc1ccccc12	.	.	-4	8.3*	.	0
COc1cc2c(cc1OC)CN(CC(=O)Nc1ccc(C)c(C)c1)CC2	14	7	6	-3	3	-2
O=C(c1ccc(Cl)cc1)N1CCC(C(=O)N2CCN(c3ncccn3)CC2)CC1	10	1	2	.	7	.
NC(=O)c1ccc[n+](CC(=O)OCCC23CC4CC(CC(C4)C2)C3)c1	0	26*	-3	-3	0	-3
Cc1ccc(-n2ncc3c2CC(C)(C)CC3NC(=O)c2ccncc2)cc1 (configuration not stated)	4	-1	2	-2	-4	-1
Cc1cc(-c2n[nH]c(=S)n2/N=C/C=C/c2ccco2)n[nH]1	10	8	13	-4	8	-3
SMILES	PAFAH1B3 inh	PAFAH1B2 FP inh	pPAFAH inh	VIM-2 inhibitor	PAFAH2 FP inh	IMP-1 inh
Cc1cc(C(=O)COc2cccc3cccnc23)c(C)n1C	7	13	26*	3	26	-2
COc1cc(NC(=O)c2ccc(COc3ccccc3Br)o2)cc(OC)c1OC	13	8	26*	-1	1	0
CCOC(=O)C1(Cc2ccccc2)CCCCCC1=O (configuration not stated)	5	-4	.	.	1	.
Cc1ccc2c(CN3CCN(CCO)CC3)cc(=O)oc2c1C	0	5	-1	9.9*	6	-2
CS(=O)(=O)Nc1ccc(C(=O)Nc2ccc3ccccc3c2)cc1	6	0	6	0	-8	-2
[O-][n+]1onc2c1CCc1nnccc1-2	7	3	1	-3	8	2
CSc1scc2c1-c1nc(SCC(=O)C(C)(C)C)ncc1CC2	1	6	-3	2	4	9.8*
Cc1cc2c(c(=O)o1)C(CCC1CCCCC1)C(C#N)=C(N)O2 (configuration not stated)	.	.	8	-2	.	11*
Cc1nn(CC(=O)Nc2ccc3c(c2)OCCO3)c(C)c1[N+](=O)[O-]	5	4	-4	.	-14	.
CC(=O)Nc1c(O)nc(SCC(=O)Nc2c(C)cccc2C)[nH]c1=O	5	2	0	3	-1	7.3*
O=C1NC[C@H](Cc2ccccc2)N(CC2CCN(CCc3ccc(-c4ccccc4)cc3)CC2)C1=O	4	5	.	.	-1	.
O=C(NNC(=S)Nc1ccc(Cl)c(Cl)c1)c1cccc([N+](=O)[O-])c1	.	.	32*	-4	.	-5
O=C(N/N=C/c1c(O)ccc2ccccc12)Nc1ccccc1	.	.	27*	.	.	.
Cc1cc(C)nc(Nc2ccc(Cl)cc2C)n1	10	7	.	-1	3	-1
Cc1ccc(N=Cc2cc3c(cc2[N+](=O)[O-])OCO3)cc1[N+](=O)[O-]	.	.	31*	.	.	.
Cc1cccc(NC(=O)CSCC(=O)Nc2ccccc2N2CCCC2)c1	-4	10	3	-1	8	-1
Brc1ccc(CSc2ccc3nnc(-c4cccnc4)n3n2)cc1	6	0	-1	2	12	-2
Cc1cc(C(=O)OCC(=O)Nc2c(Cl)cccc2Cl)c(C)o1	7	0	2	.	27	.
CCc1cccc(C)c1NC(=O)C1CCN(c2nn3c(=O)cc(C)nc3s2)CC1	7	-2	0	-1	7	0
c1ccc(-c2nnc3ccc(N4CCC5(CC4)OCCO5)nn23)cc1	13	4	1	8.7*	3	-2
COCCNC(=O)c1cccc(S(=O)(=O)N2CC3(C)CC2CC(C)(C)C3)c1 (configuration not stated)	7	9	1	.	-1	.
O=S(=O)(O)c1cc(O)c2ccc(Nc3ccccc3)cc2c1	43*	22	.	.	66*	.
Cc1ccc(-c2nc(CSCC(=O)N3CCN(C(=O)c4ccco4)CC3)c(C)o2)cc1	2	0	-4	-2	7	-2
CCCCN(C(=O)c1ccc(-n2nc(C)cc2C)cc1)c1c(N)n(CCC)c(=O)[nH]c1=O	8	0	.	.	2	.
CCCCCCc1nc2c(=O)[nH]c3ccccc3c2o1	5	6	1	-2	3	-4
CCOC(=O)C(=CNc1ccc(-c2ccco2)c(Cl)c1)C(=O)OCC	-2	2	8	1	5	6.4*
COc1ccccc1C(=O)NCC(=O)OCC(=O)N1CC(C)OC(C)C1 (configuration not stated)	3	2	.	.	-3	.

Assay outcomes from PubChem.
